mABHD4 FP – inhibits mouse alpha/beta hydrolase domain 4 | 370,000 tested, 0.54% active | inhibition, % at 8.92 µM | purified mABHD4, FP-Rh probe fluorescence polarization | AID 720543 | Q8VD66;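 active = inhibition exceeding the mean over every tested compound plus 3 SD, cut at about 30% in these data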;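 note: 0% = plate median of compound wells and 100% = S159A mutant with DMSO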
Target sequence (Q8VD66 whole entry, looked up, the tested form may be a part): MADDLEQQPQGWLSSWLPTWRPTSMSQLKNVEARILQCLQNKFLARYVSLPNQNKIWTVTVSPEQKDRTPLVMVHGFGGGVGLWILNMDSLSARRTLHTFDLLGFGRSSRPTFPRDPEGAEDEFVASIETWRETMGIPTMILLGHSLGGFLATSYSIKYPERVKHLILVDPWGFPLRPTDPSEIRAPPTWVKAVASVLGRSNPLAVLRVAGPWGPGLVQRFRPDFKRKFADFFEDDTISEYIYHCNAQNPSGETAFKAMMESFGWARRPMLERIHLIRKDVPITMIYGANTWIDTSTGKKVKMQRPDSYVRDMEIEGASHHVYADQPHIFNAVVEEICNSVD
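Material: mouse ABHD4 enzyme, wild type; Benchmarks: S159A mutant high control, sample median low control; Buffer or medium: HEPES pH 7.0, NaCl, Pluronic buffer; Signal: fluorescence polarization; Read-out: percent inhibition of probe binding, normalized to plate controls; Timing: pre-incubation 45 min, probe exposure 60 min, at 25 °C; Dosing: 8.92 µM, single dose.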
TCR-CD3 inh – blocks the human TCR-CD3 interaction | TAMRA-labeled TCR probe fluorescence, biochemical | inhibition, % at 9.4 µM | 360,000 tested, 0.37% active; in the data active = inhibition above about 19%;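 note: recombinant mutant TCR 2C K166C tagged with TAMRA read by polarization; 0% = receptor in buffer alone and 100% = receptor with positive control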
rCAG RNA binder – molecules binding r(CAG) RNA repeats | r(CAG) RNA repeat, TO-PRO-1 dye displacement fluorescence | inhibition, % at 3 µM | 370,000 tested, 1.3% active;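 active = inhibition above the plate cutoff, the mean of all test compounds on that plate plus 3 SD, cut at about 35% in these data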;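 note: 0% = DMSO alone and 100% = 100 µM mitoxantrone as full dye displacement; higher means more dye released from RNA so lower well fluorescence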
HTRA1 inh – HTRA1 (human) protease inhibition; Q92743; recombinant HTRA1, FP-rhodamine activity-based probe, fluorescence polarization; inhibition, % at 5.96 µM; 340,000 tested, 0.5% active; AID 504803; in the data active = inhibition above about 36%;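 note: 0% = enzyme with DMSO and 100% = wells lacking enzyme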
SIAE inh – inhibitors of human sialic acid acetylesterase SIAE. Q9HAT2. SIAE FP-Rh probe binding, fluorescence polarization. inhibition, % at 9.66 µM. 370,000 tested, 0.69% active;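 active = inhibition above a cutoff: mean of compounds within the control limits plus 3 SD of those, cut at about 17% in these data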;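 note: 0% = plate median of compound wells and 100% = probe without SIAE protein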
rCAG binder conf – r(CAG) RNA repeat binding, confirmation. TO-PRO-1 dye displacement fluorescence. inhibition, % at 3 µM. shares compounds with rCAG RNA binder. 4,300 tested, 70% active;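 active = inhibition above a per-plate cutoff, the mean inhibition of sample wells plus 3 SD, cut at about 35% in these data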;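 note: loss of TO-PRO-1 fluorescence as compound displaces dye from 1x1 AA loop RNA; 0% = DMSO only wells and 100% = 100 µM mitoxantrone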
DNA CAG counter – disrupts DNA CAG TO-PRO-1 complex, flagging rCAG hits; shares compounds with rCAG RNA binder; d(CAG) DNA oligo TO-PRO-1 dye displacement, fluorescence; inhibition, % at 3 µM; 4,300 tested, 94% active; AID 652068;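 active = inhibition above its plate's cutoff, the mean test-well inhibition plus 3 SD, cut at about 4.8% in these data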;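 note: 0% = DNA dye mix with DMSO and 100% = 100 µM mitoxantrone; hits displace the dye from DNA and so lower well fluorescence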
DNA CAG DR – DNA CAG dye complex inhibition, dose response counter-screen | shares compounds with rCAG RNA binder | DNA CAG/GTC duplex TO-PRO-1 dye displacement fluorescence | IC50, µM | 250 tested, 20% active | AID 686960; in the data active = IC50 below about 10 µM
Active calls of the source: *; i = inactive; . = no result given. Rows were chosen to be rich in hits. Some 2.5% of all compounds tested hit in one or more screens of this group.

SMILES | mABHD4 FP | TCR-CD3 inh | rCAG RNA binder | HTRA1 inh | SIAE inh | rCAG binder conf | DNA CAG counter | others
CC(=O)Nc1ccc(NC(=O)CSc2nnc(-c3ccc(NS(C)(=O)=O)cc3)n2C)cc1C | 0.7 | 4.8 | -2.4 | 6.1 | -3.5 | . | .
Cc1cccc(OCCSc2ncnc3nc[nH]c23)c1 | 2.8 | 1.3 | 1.6 | -1.7 | -6.4 | . | .
CCN(C(=O)CSc1nc2ccccc2n1CC(C)C)c1c(N)n(Cc2ccccc2)c(=O)[nH]c1=O | 3.6 | -1.7 | 0.7 | -1.8 | -2.9 | . | .
O=C(COc1ccccc1/C=C1\SC(=O)NC1=O)Nc1ccccc1 | -25.4 | 1.3 | 35.0* | -19.2 | -6.3 | 47.8* | 15.0*
COc1ccccc1NC(=O)c1ccc(NS(=O)(=O)c2ccc(F)c(Cl)c2)cc1 | -19.5 | 5.9 | 44.1* | -14.2 | -4.8 | 54.2* | 13.7*
CCc1ccccc1N(CC(=O)N1CCCCC1)S(=O)(=O)c1ccccc1 | -2.6 | 4.5 | -4.6 | -9.6 | 6.6 | . | .
COc1ccc(/C=N/NC(=O)Cc2n[nH]c(=O)[nH]c2=O)cc1 | -4.3 | 1.2 | -1.1 | 3.2 | 0.9 | . | .
O=C(O)C(S)C(S)C(=O)O (centres undefined) | . | . | . | 8.3 | . | . | .
O=C(NCC(c1cccs1)N1CCOCC1)c1ccccc1NS(=O)(=O)c1ccc(Cl)cc1 (centres undefined) | -1.9 | -1.3 | 50.4* | -10.0 | -12.1 | 61.1* | 22.6*
Cc1ccc(C(=O)Nc2ccc(C)c(S(=O)(=O)Nc3ccccc3Cl)c2)s1 | -77.3 | 3.5 | 35.7* | -56.0 | -27.8 | 46.2* | 15.8*
O=C(O)c1ccccc1-c1ccccc1C(=O)Nc1cccc(-c2nc3ccccc3o2)c1 | -30.3 | 0.4 | 64.7* | -30.6 | -20.0 | 60.0* | 21.8*
CC(=O)Nc1ccc(S(=O)(=O)Nc2nccs2)cc1 | 8.2 | -2.8 | -3.3 | 1.1 | -1.6 | . | .
Nc1c(S(=O)(=O)c2cccc(Cl)c2)c2nc3ccccc3nc2n1CCN1CCOCC1 | -0.4 | 1.9 | 1.1 | -8.2 | -2.5 | . | .
O=C(Nc1ccc(-c2nc3ccccc3[nH]2)cc1)c1ccccc1NS(=O)(=O)c1ccc(F)cc1 | -113.7 | 13.9 | 91.5* | -116.2 | -18.4 | 90.3* | 70.3*
O=C(O)C1(c2ccccc2)CCN(S(=O)(=O)c2ccccc2)CC1 | 5.6 | -4.2 | -0.4 | 6.7 | -2.0 | . | .
COC/C=C/C1=CC2=CC(=O)C(C)(OC(=O)C3CCCC3)C(=O)C2=CO1 (centres undefined) | 21.7 | 8.6 | 50.3* | 28.0 | 3.8 | 29.6 | 15.4*
C=CCN=c1scc(-c2ccc3c(c2)NC(=O)CO3)n1/N=C(\C)c1ccccn1 | 16.7 | -3.4 | -2.0 | 1.0 | 10.1 | . | .
Cc1cccc(NC(=O)c2ccc(OCc3c(C)noc3C)cc2)n1 | -1.9 | 4.2 | -2.8 | -6.9 | 0.6 | . | .
Cc1ccc(S(=O)(=O)NNC(=S)Nc2ccc(Cl)cc2)cc1 | 3.2 | 2.0 | 9.8 | -8.2 | 10.0 | . | .
Cc1cc(Nc2ccccc2)nc(NCc2ccccc2)n1 | 21.5 | -4.3 | 3.9 | -11.0 | -5.2 | . | .
Cn1cc(/C=C2\SC(=O)NC2=S)c2ccccc21 | 9.3 | -3.8 | 39.6* | 16.3 | 4.0 | 32.9 | 10.9*
CCOc1ccc([C@@H]2CC=C(C(=O)O)[C@H](c3ccc(F)cc3)N2S(=O)(=O)c2ccc(C)cc2)cc1 | 5.0 | -6.0 | 51.6* | -13.4 | -3.8 | 51.2* | 14.8*
COCc1cc(C)n(CC(=O)N/N=C/c2ccc(-c3ccc(Cl)c(C(=O)O)c3)o2)c(=O)c1C#N | 1.3 | 6.3 | 37.8* | 2.1 | -1.2 | 40.7* | 13.8*
CC1(C(=O)NS(=O)(=O)c2cccc(Cl)c2)CCN1C(=O)C1(c2ccc(Cl)cc2)CCC1 (centres undefined) | -2.3 | -2.9 | 61.2* | . | -7.9 | 67.5* | 18.0*
S=c1[nH]nc(COc2ccccc2)n1/N=C/C(Cl)=C/c1ccccc1 | -20.1 | 0.2 | 51.6* | -11.1 | -1.6 | 72.3* | 34.4* | DNA CAG DR=i
SMILES | mABHD4 FP | TCR-CD3 inh | rCAG RNA binder | HTRA1 inh | SIAE inh | rCAG binder conf | DNA CAG counter | others
C[n+]1cccc2c(Br)ccc([O-])c21 | 11.4 | 7.2 | 2.3 | 17.1 | 10.3 | . | .
Nc1c(C(=O)Nc2ccccc2F)sc2nc(-c3ccco3)ccc12 | 11.0 | 7.5 | 55.2* | 16.5 | 4.2 | 72.9* | 35.2*
CCCCCCSc1nc(O)c(C2OC(=O)c3c2ccc(OC)c3OC)c(=O)n1CC (centres undefined) | 1.9 | -6.3 | 38.6* | 2.4 | 5.4 | 35.9* | 8.3*
COc1ccc(NC(=O)c2ccc(NC(=O)C(C)C)cc2)c([N+](=O)[O-])c1 | -6.3 | -4.0 | -2.8 | 0.1 | 4.3 | . | .
O=C(Nc1ccc(Cl)c(C(F)(F)F)c1)[C@@H]1CC=C[C@@H]2CCN(C3CCCCC3)C(=O)[C@@H]21 | 12.4 | -0.9 | 1.5 | 2.0 | -1.9 | . | .
Cc1ccc(C(=O)NCCNS(=O)(=O)c2ccccc2[N+](=O)[O-])cc1 | -4.2 | 4.4 | -1.8 | 3.6 | -0.3 | . | .
COc1ccc(OC(=O)c2cccnc2)cc1 | -4.0 | 0.6 | 0.6 | 2.4 | -4.2 | . | .
CSCCC(NC(=O)COc1ccccc1)C(=O)N1CCN(c2ccccc2)CC1 (centres undefined) | 4.7 | -3.8 | 1.1 | -4.6 | 0.8 | . | .
Cc1cc(C)c(C)c(S(=O)(=O)N2C(=S)NC(=O)C2CC(C)C)c1C (centres undefined) | -0.9 | -4.6 | 40.7* | -3.1 | -7.3 | 30.8 | 8.0*
COc1ccccc1OCC(=O)Nc1nnc(-c2ccco2)s1 | 8.8 | 14.8 | 57.9* | -0.5 | 3.3 | 7.9 | 2.8
Cc1nn(-c2ccc(F)cc2)c(Cl)c1/C=C(/CC(=O)O)c1nc2ccccc2s1 | -10.3 | 2.1 | 50.9* | -11.8 | 1.2 | 42.8* | 12.8*
COCc1cc(C)nc(OCC(=O)N/N=C/c2ccc(-c3cc([N+](=O)[O-])ccc3C)o2)c1C#N | 0.0 | 3.7 | 6.3 | -0.8 | 4.9 | . | .
CC(C)(C)C(=O)/C(=C/c1ccc(Cl)cc1)n1cncn1 | -8.2 | -0.8 | 2.0 | -1.4 | 3.6 | . | .
CCc1ccc([C@H]2C(C(=O)O)=C[C@@H](C(C)(C)C)N2S(=O)(=O)c2ccc(C)cc2)cc1 | -7.7 | -6.6 | 51.6* | -10.3 | -2.8 | 49.2* | 17.8*
O=C(COc1ccc2c(-c3ccccc3)cc(=O)oc2c1)NC(Cc1c[nH]c2ccccc12)C(=O)O (centres undefined) | 0.7 | 2.3 | 53.9* | -8.1 | 6.3 | 49.4* | 12.3*
CCCCNS(=O)(=O)c1ccc2nc(-c3cccnc3)cc(C(=O)NC(C)C)c2c1 | -4.0 | 1.8 | 5.3 | -5.5 | -3.1 | . | .
O=C(O)CSc1c2c(nc3cc(C(=O)Nc4cccc(C(F)(F)F)c4)ccc13)CCC2 | -55.8 | 1.3 | 71.7* | -61.9 | -45.7 | 57.3* | 20.6*
